Data from ChEMBL document CHEMBL4354800, “Amphiphilic nebramine-based hybrids Rescue legacy antibiotics from intrinsic resistance in multidrug-resistant Gram-negative bacilli” (Eur J Med Chem, 2019).

What was measured:
Assay type in all cases: functional
Pseudomonas aeruginosa [1] = assay: Potentiation of rifampicin-induced antibacterial activity against MDR/XDR Pseudomonas aeruginosa isolate PA259-96918 harboring GyrA T83I mutant assessed as fold reduction in rifampicin MIC at 9 uM incubated for 18 hrs by broth microdilution method
How it was run: (§1)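 CLSI broth microdilution. Overnight cultures were set to 0.5 McFarland in saline, diluted 1:50 in Mueller-Hinton broth to a final 5 × 10^5 CFU/mL, and incubated 18 h at 37 °C against 2-fold antibiotic dilutions. A fixed adjuvant level was present throughout. MIC = lowest concentration with no visible turbidity, confirmed at 590 nm. Potentiation = fold drop in antibiotic MIC versus antibiotic alone.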

Pseudomonas aeruginosa [2] = assay: Potentiation of rifampicin-induced antibacterial activity against MDR/XDR Pseudomonas aeruginosa isolate 101885 harboring GyrA T83I mutant assessed as fold reduction in rifampicin MIC at 9 uM incubated for 18 hrs by broth microdilution method; how it was run: as §1
Pseudomonas aeruginosa [3] = assay: Potentiation of ciprofloxacin-induced antibacterial activity against MDR/XDR Pseudomonas aeruginosa isolate PA262-101856 harboring GyrA T83I mutant assessed as fold reduction in ciprofloxacin MIC at 9 uM incubated for 18 hrs by broth microdilution method
Pseudomonas aeruginosa [4] = assay: Antimicrobial activity against XDR Pseudomonas aeruginosa isolate PA264 infected in Galleria mellonella larvae assessed as survival rate at 75 mg/kg co-administered with 75 mg/kg rifampicin at 2 hrs post-inoculation measured after 24 hrs relative to control
How it was run: (§2)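 G. mellonella larvae were injected with ~5 CFU of P. aeruginosa PA264 (10 µL of 5 × 10^2 CFU/mL in PBS) and held 2 h at 37 °C. A single 10 µL injection followed: monotherapy or rifampicin + compound (25+25, 50+50 or 75+75 mg/kg), with PBS as control. Larvae kept at 37 °C were scored every 6 h to 24 h; dead = no response to touch. n = 30 (two runs of 15); Kaplan-Meier.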

Escherichia coli [5] = assay: Potentiation of minocycline-induced antibacterial activity against Escherichia coli 94474 assessed as fold reduction in minocycline MIC at 4.1 uM incubated for 18 hrs by broth dilution method
How it was run: (§3)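 Antibiotic MIC determined by CLSI broth microdilution (MHB, 5 × 10^5 CFU/mL, 18 h, 37 °C), once alone and once with a fixed concentration of the adjuvant. Potentiation is the ratio of the antibiotic MIC alone to its MIC in the presence of the adjuvant.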

Escherichia coli [6] = assay: Potentiation of rifampicin-induced antibacterial activity against Escherichia coli ATCC 25922 assessed as fold reduction in rifampicin MIC at 2.0 uM incubated for 18 hrs by broth dilution method; how it was run: as §3
Klebsiella pneumoniae [7] = assay: Potentiation of rifampicin-induced antibacterial activity against Klebsiella pneumoniae 113254 assessed as fold reduction in rifampicin MIC at 4.1 uM incubated for 18 hrs by broth dilution method; how it was run: as §3
Escherichia coli [8] = assay: Synergistic antibacterial activity against Escherichia coli ATCC 25922 assessed as fractional inhibitory concentration index in presence of minocycline incubated for 18 hrs by broth dilution method
How it was run: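 Checkerboard titration of the adjuvant against the antibiotic, run under the CLSI microdilution conditions (MHB, 5 × 10^5 CFU/mL, 18 h, 37 °C). Each agent's FIC is its MIC in combination divided by its MIC alone; FICI is the sum of the two FICs. FICI ≤0.5 was read as synergy, >0.5–4.0 as no interaction, and >4.0 as antagonism.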

Pseudomonas aeruginosa [9] = assay: Antimicrobial activity against XDR Pseudomonas aeruginosa isolate PA264 infected in Galleria mellonella larvae assessed as survival rate at 75 mg/kg co-administered with 75 mg/kg rifampicin at 2 hrs post-inoculation measured after 18 hrs relative to control; how it was run: as §2
Klebsiella pneumoniae [10] = assay: Antimicrobial activity against Klebsiella pneumoniae 113250 incubated for 18 hrs by broth dilution method; conditions: Klebsiella pneumoniae, 113250, 18 h
How it was run: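 CLSI broth microdilution. Overnight cultures were adjusted to 0.5 McFarland in saline, diluted 1:50 in Mueller-Hinton broth, and inoculated at a final 5 × 10^5 CFU/mL. Compounds were tested as 2-fold serial dilutions and incubated 18 h at 37 °C. MIC was the lowest concentration with no visible turbidity, confirmed by absorbance at 590 nm.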

Pseudomonas aeruginosa [11] = assay: Antimicrobial activity against XDR Pseudomonas aeruginosa isolate PA264 infected in Galleria mellonella larvae assessed as survival rate at 25 mg/kg co-administered with 25 mg/kg rifampicin at 2 hrs post-inoculation measured after 24 hrs relative to control; how it was run: as §2
Pseudomonas aeruginosa [12] = assay: Potentiation of ciprofloxacin-induced antibacterial activity against MDR/XDR Pseudomonas aeruginosa isolate PA259-96918 harboring GyrA T83I mutant assessed as fold reduction in ciprofloxacin MIC at 7.5 uM incubated for 18 hrs by broth microdilution method
Pseudomonas aeruginosa [13] = assay: Potentiation of rifampicin-induced antimicrobial activity against MDR/XDR Pseudomonas aeruginosa isolate 101885 harboring GyrA Thr83Ile mutant assessed as rifampicin MIC80 incubated for 18 hrs by broth microdilution method (reference value: 16 microg/ml); conditions: isolate 101885, 18 h
Pseudomonas aeruginosa [14] = assay: Synergistic antibacterial activity against MDR/XDR Pseudomonas aeruginosa isolate PA264-104354 harboring GyrA T83I mutant assessed as fractional inhibitory concentration index in presence of ciprofloxacin incubated for 18 hrs by broth microdilution method
How it was run: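 Checkerboard synergy assay. Antibiotic and adjuvant in twofold dilutions in Mueller-Hinton broth. Inoculum 5 × 10^5 CFU/mL from a 0.5 McFarland suspension, 18 h at 37 °C, MIC read by turbidity and confirmed at 590 nm. FIC = MIC in combination / MIC alone for each agent, FICI = sum. Interpreted as ≤0.5 synergy, 0.5–4 no interaction, >4 antagonism.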

Pseudomonas aeruginosa [15] = assay: Potentiation of rifampicin-induced antibacterial activity against MDR/XDR Pseudomonas aeruginosa isolate 91433 devoid of GyrA T83I mutant assessed as fold reduction in rifampicin MIC at 7.5 uM incubated for 18 hrs by broth microdilution method; how it was run: as §1
Pseudomonas aeruginosa [16] = assay: Potentiation of minocycline-induced antibacterial activity against MDR/XDR Pseudomonas aeruginosa isolate PA259-96918 harboring GyrA T83I mutant assessed as fold reduction in minocycline MIC at 7.5 uM incubated for 18 hrs by broth microdilution method
Pseudomonas aeruginosa [17] = assay: Potentiation of minocycline-induced antimicrobial activity against MDR/XDR Pseudomonas aeruginosa isolate 100036 harboring GyrA Thr83Ile mutant assessed as minocycline MIC50 incubated for 18 hrs by broth microdilution method (reference value: 16 microg/ml); conditions: isolate 100036, 18 h
Pseudomonas aeruginosa [18] = assay: Potentiation of rifampicin-induced antibacterial activity against MDR/XDR Pseudomonas aeruginosa isolate 101243 devoid of GyrA T83I mutant assessed as fold reduction in rifampicin MIC at 7.5 uM incubated for 18 hrs by broth microdilution method; how it was run: as §1
Enterobacter cloacae = assay: Potentiation of minocycline-induced antibacterial activity against Enterobacter cloacae 117029 assessed as fold reduction in minocycline MIC at 7.5 uM incubated for 18 hrs by broth dilution method; how it was run: as §3
Pseudomonas aeruginosa [19] = assay: Potentiation of minocycline-induced antimicrobial activity against MDR/XDR Pseudomonas aeruginosa isolate 101885 harboring GyrA Thr83Ile mutant assessed as minocycline MIC80 incubated for 18 hrs by broth microdilution method (reference value: 32 microg/ml); conditions: isolate 101885, 18 h

Cl.Cl.Cl.Cl.Cl.Cl.NC[C@H]1O[C@H](O[C@H]2[C@H](OCCCCCCCCCCN3CCN(Cc4cccc5ccccc45)CC3)[C@@H](O)[C@H](N)C[C@@H]2N)[C@H](N)C[C@@H]1O
fold change (FC) (Pseudomonas aeruginosa [1]): >=256
fold change (FC) (Pseudomonas aeruginosa [2]): 128
fold change (FC) (Pseudomonas aeruginosa [3]): 8

Cl.Cl.Cl.Cl.Cl.NC[C@H]1O[C@H](O[C@H]2[C@H](OCCCCCCCCCCCCN3CCN(c4cc5c(cc4F)c(=O)c(C(=O)O)cn5C4CC4)CC3)[C@@H](O)[C@H](N)C[C@@H]2N)[C@H](N)C[C@@H]1O
survival at 75 mg/kg (Pseudomonas aeruginosa [4]): 53%
fold change (FC) (Escherichia coli [5]): 16
fold change (FC) (Escherichia coli [6]): 128
fold change (FC) (Klebsiella pneumoniae [7]): 64
fractional inhibitory concentration index (FICI) (Escherichia coli [8]): 0.504
survival at 75 mg/kg (Pseudomonas aeruginosa [9]): 87%
MIC (Klebsiella pneumoniae [10]): 128 µg/mL
survival at 25 mg/kg (Pseudomonas aeruginosa [11]): 13%

COc1c(N2C[C@@H]3CCCN(CCCCCCCCCCCCO[C@@H]4[C@@H](O)[C@H](N)C[C@H](N)[C@H]4O[C@H]4O[C@H](CN)[C@@H](O)C[C@H]4N)[C@@H]3C2)c(F)cc2c(=O)c(C(=O)O)cn(C3CC3)c12.Cl.Cl.Cl.Cl.Cl
fold change (FC) (Pseudomonas aeruginosa [12]): 4
MIC80 (Pseudomonas aeruginosa [13]): 0.13 µg/mL
fractional inhibitory concentration index (FICI) (Pseudomonas aeruginosa [14]): 0.16
fold change (FC) (Pseudomonas aeruginosa [15]): 128
fold change (FC) (Pseudomonas aeruginosa [16]): 32
MIC50 (Pseudomonas aeruginosa [17]): 0.5 µg/mL
fold change (FC) (Pseudomonas aeruginosa [18]): 32
fold change (FC) (Enterobacter cloacae): 16
MIC80 (Pseudomonas aeruginosa [19]): 1 µg/mL
